# Results of several laboratories.
# Compare with care: the assays were run in different laboratories.
# Cell line: HepG2
# Effect on: cell growth or viability
SMILES,assay,setting,IC50
C=CCNC1=C2C[C@@H](C)C[C@H](OC)[C@H](O)[C@@H](C)/C=C(\C)[C@H](OC(N)=O)[C@@H](OC)/C=C\C=C(/C)C(=O)NC(=CC1=O)C2=O,MTT,,0.086 µM
COc1ccnc(-c2cc(OC)ccn2)c1,MTT,48 h,> 50 µM
O=c1cc(-c2ccc(O)c(O)c2)oc2cc(O)cc(O)c12,WST-1,48 h,15.2 µM
COc1ccc(-c2nc3ccc(C)cc3[nH]2)cc1O,MTT,48 h,59.8 µM
OCc1ccc2c(c1C#Cc1ccc(O)cc1)C(c1ccc(O)cc1)(c1ccc(O)cc1)c1cc(O)ccc1-2,MTT,48 h,> 50 µM
CC(=O)Oc1ccc2c(c1)C(C)=CC(C)(C)N2Cc1ccccc1,MTT,72 h,36 µM
CCCCNC(=O)NNC(=O)c1cccc(Nc2nccc(-c3ccncc3)n2)c1,MTT,24 h,> 40 µM
c1ccc2[nH]c(-c3ccncc3)nc2c1,MTT,48 h,87.7 µM
Cc1cc(C)n(-c2nc(Nc3ccc(Cl)cc3)nc(-n3nc(C)cc3C)n2)n1,MTT,72 h,19.5 µM
O=C(N/N=C/CN1CCOCC1)Nc1cc2c(Nc3ccc(F)c(Cl)c3)ncnc2cc1O[C@H]1CCOC1,MTT,72 h,3.26 µM
Oc1ccc(-c2csc(Nc3ccc4c(O)ncnc4c3)n2)cc1,MTT,,14.2 µM
COc1cc2ncnc(Nc3ccc(F)c(Cl)c3)c2cc1NC(=O)N/N=C/c1cccn1CCN1CCOCC1,MTT,72 h,0.03 µM
COc1ccc(-c2cc(-c3ccc4oc(=O)cc(C)c4c3O)nc(N)n2)cc1,MTT,72 h,> 128 mg/L
C#Cc1cccc(Nc2ncnc3cc(OCCOC)c(OCCOC)cc23)c1,MTT,,6.83 µM
COc1cccc2c1C(=O)c1c(O)c3c(c(O)c1C2=O)C[C@@](O)(C(=O)CO)C[C@@H]3O[C@H]1C[C@H](N)[C@H](O)[C@H](C)O1,MTT,24 h,3.6 µM
O=C(/C=C/c1ccc(O)c(O)c1)O[C@@H]1C[C@](O)(C(=O)O)C[C@@H](O)[C@H]1O,WST-1,48 h,24.6 µM
CCNC(=O)NNC(=O)c1ccc(Nc2nccc(-c3ccc(Cl)cc3)n2)cc1,MTT,24 h,20.3 µM
Clc1ccc(-c2nc3ccccc3[nH]2)c(Cl)c1,MTT,48 h,37.5 µM
Clc1ccnc2c1ccc1c(Cl)ccnc12,MTT,48 h,> 50 µM
COc1cccc(-c2nc3ccccc3n2Cc2ccccc2)c1,MTT,,40.7 µM
O=C(NNC(=O)c1ccc(Nc2nccc(-c3ccc(Cl)cc3)n2)cc1)NC1CCCCC1,MTT,24 h,13.1 µM
COc1cc2ncnc(Nc3ccc(F)c(Cl)c3)c2cc1NC(=O)N/N=C/CN1CCN(C)CC1,MTT,72 h,2.23 µM
CCCCNC(=O)NNC(=O)c1ccc(Nc2nccc(-c3ccccn3)n2)cc1,MTT,24 h,15.7 µM
CC1=C(O)C(=O)C=C2C1=CC=C1[C@@]2(C)CC[C@@]2(C)[C@@H]3C[C@](C)(C(=O)OCCCCCCCCO)CC[C@]3(C)CC[C@]12C,MTT,48 h,3.3 µM
Cc1cc(=O)oc2ccc(-c3cc(-c4cccc(Cl)c4)nc(N)n3)c(O)c12,MTT,72 h,> 128 mg/L
"Cl.Oc1cccc2c1[nH]c1c(C3=CC4(O)CC/C=C\CCCCN5CCC3C3(CC6/C=C\CCCCN6C43)C5)nccc12 (single isomer, unassigned; (+))",neutral red,48 h,1.5 mg/L
CC(=O)OCCOC(=O)[C@]1(C)CC[C@]2(C)CC[C@]3(C)C4=CC=C5C(=CC(=O)C(O)=C5C)[C@]4(C)CC[C@@]3(C)[C@@H]2C1,MTT,48 h,2.55 µM
Cc1ccc2nc(-c3cccc(O)c3)[nH]c2c1,MTT,48 h,95.3 µM
O=C(NCCc1ccccc1)NNC(=O)c1ccc(Nc2nccc(-c3cccnc3)n2)cc1,MTT,,5.48 µM
O=c1c(O)c(-c2ccc(O)c(O)c2)oc2cc(O)cc(O)c12,WST-1,48 h,10.1 µM
COc1cc2ncnc(Nc3ccc(F)c(Cl)c3)c2cc1NC(=O)N/N=C/CN1CCCC1,MTT,72 h,2.48 µM
Cc1ccc(-c2cc(-c3ccc4oc(=O)cc(C)c4c3O)nc(N)n2)cc1,MTT,72 h,> 128 mg/L
CC(=O)O[C@@]12CO[C@@H]1C[C@H](O)[C@@]1(C)C(=O)[C@H](O)C3=C(C)[C@@H](OC(=O)[C@H](O)[C@@H](NC(=O)OC(C)(C)C)c4ccccc4)C[C@@](O)([C@@H](OC(=O)c4ccccc4)[C@H]21)C3(C)C,CCK-8,72 h,0.11 µM
C[C@H]1O[C@@H](n2cc(F)c(=O)[nH]c2=O)[C@H](O)[C@@H]1O,CCK-8,48 h,> 50 µM
Oc1c(I)cc(I)c2cccnc12,MTT,48 h,80.1 µM
COc1cc2ncnc(Nc3ccc(F)c(Cl)c3)c2cc1NC(=O)N/N=C/c1cccn1CCCN1CCCC1,MTT,72 h,0.06 µM
Fc1ccc(-c2nc3ccccc3[nH]2)cc1,MTT,48 h,35.8 µM
CC1(C)[C@@H](O)CC[C@]2(C)[C@H]3C(=O)C=C4[C@@H]5C[C@@](C)(C(=O)O)CC[C@]5(C)CC[C@@]4(C)[C@]3(C)CC[C@@H]12,MTT,48 h,> 100 µM
COc1c(-c2coc3cc4c(cc3c2=O)CC(OC(C)=O)C(C)(C)O4)ccc2c1C=CC(C)(C)O2 (stereo not shown),WST-1,72 h,124 µM
COC(=O)CN=c1scc(-c2ccccc2)n1-c1ccccc1C,MTT,72 h,79.2 µM
CCOc1ccc(-c2nc3ccccc3[nH]2)cc1,MTT,48 h,43.1 µM
CC1=C(O)C(=O)C=C2C1=CC=C1[C@@]2(C)CC[C@@]2(C)[C@@H]3C[C@](C)(C(=O)OCCCCCCCO)CC[C@]3(C)CC[C@]12C,MTT,48 h,7.21 µM
O=C(N/N=C/c1cccn1CCN1CCCC1)Nc1cc2c(Nc3ccc(F)c(Cl)c3)ncnc2cc1O[C@H]1CCOC1,MTT,72 h,0.64 µM
Cc1ccc2nc(-c3ccc(N(C)C)cc3)[nH]c2c1,MTT,48 h,35.1 µM
COc1cc2ncnc(Nc3ccc(F)c(Cl)c3)c2cc1NC(=O)N/N=C/CN1CCOCC1,MTT,72 h,4.42 µM
CC1=C(O)C(=O)C=C2C1=CC=C1[C@@]2(C)CC[C@@]2(C)[C@@H]3C[C@](C)(C(=O)OCCCCO)CC[C@]3(C)CC[C@]12C,MTT,48 h,0.63 µM
O=C(N/N=C/c1cccn1CCCN1CCOCC1)Nc1cc2c(Nc3ccc(F)c(Cl)c3)ncnc2cc1O[C@H]1CCOC1,MTT,72 h,1.89 µM
O=[N+]([O-])c1ccc(Cn2cc(Cn3c4ccccc4c4nc5ccccc5nc43)nn2)cc1,MTT,24 h,> 100 µM
Oc1ncnc2cc(Nc3nc(-c4ccc(Br)cc4)cs3)ccc12,MTT,,9.85 µM
